Most compounds without a hit are left out; they make up all but 2.1% or so of the library.
EP2 modulator = EP2 receptor modulators, cAMP readout, primary screen, cell-based, HTRF cAMP, PGE2 stimulation | Prostaglandin E2 receptor EP2 subtype (Homo sapiens), P43116 | EP2-expressing cells, cAMP HTRF FRET, PGE2 co-stimulation | induction, % at 25 µM | hit rate 0.83% among 260,000 | AID 940, 2007;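 active = compounds whose cAMP rise, as percent of the full-agonist control response, exceeds 60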;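 also: rat C6 glioma line stably carrying human EP2 under a CMV promoter; the protocol text gives 20 µM as final concentration; 100% = response of wells given 1 µM PGE2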
Thrombin inh = human alpha-thrombin inhibitors, primary screen, counter-screen for coagulation protease inhibitor project, biochemical, 1536-well, fluorogenic AMC substrate; hit rate 0.26% among 220,000; Prothrombin (Homo sapiens), P00734; inhibition, % at 5 µM; AID 1046, 2008; Boc-VPR-AMC fluorogenic substrate cleavage;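 active = inhibition at or above 40%; inactive = inhibition below 40%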;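 also: 0% = enzyme with no compound and 100% = wells without enzyme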
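signal = AMC fluorescence, 355/460 nm | material = human alpha-thrombin enzyme | control set = enzyme without compound as high, wells lacking enzyme as low | times = reaction at room temperature | read-out basis = percent inhibition scaled between no-compound controls and no-enzyme blanks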
KLK5 inh = human KLK5 protease inhibitors, primary screen, biochemical, 1536-well | Kallikrein-5 (Homo sapiens), Q9Y337 | recombinant hK5, fluorogenic AMC substrate cleavage | inhibition, % at 5 µM | hit rate 0.59% among 210,000;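 active = inhibition of 40% or more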;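 also: 0% = enzyme controls without compound and 100% = no-enzyme blanks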
FXIa inh 1536 = human FXIa protease inhibitors, primary screen, biochemical, 1536-well. Coagulation factor XI (Homo sapiens), P03951. purified FXIa, Boc-Glu-Ala-Arg-AMC fluorogenic substrate. inhibition, % at 5 µM. hit rate 0.14% among 220,000;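 active = inhibition of at least 40%; inactive = inhibition below 40%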;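 also: fluorescence of freed AMC excited at 355 nm; 0% = enzyme without compound and 100% = no enzyme blank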
FXIIa inh 1536 = human FXIIa protease inhibitors, primary screen, biochemical, 1536-well; purified FXIIa, Boc-QGR-AMC fluorogenic substrate, 2 h; hit rate 0.3% among 220,000; inhibition, % at 5 µM; in the data active = inhibition above about 40%;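 also: 0% = enzyme with no compound and 100% = blank without enzyme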
Target sequence (P00748 20-372 limits assumed): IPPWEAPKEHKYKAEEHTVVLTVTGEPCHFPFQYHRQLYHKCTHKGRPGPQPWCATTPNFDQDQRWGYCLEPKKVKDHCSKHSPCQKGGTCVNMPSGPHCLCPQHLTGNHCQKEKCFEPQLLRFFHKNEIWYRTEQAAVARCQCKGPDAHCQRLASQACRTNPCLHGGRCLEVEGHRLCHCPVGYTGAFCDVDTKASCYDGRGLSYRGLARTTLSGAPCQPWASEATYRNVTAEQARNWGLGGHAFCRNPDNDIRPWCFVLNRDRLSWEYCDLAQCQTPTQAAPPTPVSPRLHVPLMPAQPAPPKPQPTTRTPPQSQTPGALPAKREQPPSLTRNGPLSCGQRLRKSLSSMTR
Target sequence (P00748 373-615 limits assumed): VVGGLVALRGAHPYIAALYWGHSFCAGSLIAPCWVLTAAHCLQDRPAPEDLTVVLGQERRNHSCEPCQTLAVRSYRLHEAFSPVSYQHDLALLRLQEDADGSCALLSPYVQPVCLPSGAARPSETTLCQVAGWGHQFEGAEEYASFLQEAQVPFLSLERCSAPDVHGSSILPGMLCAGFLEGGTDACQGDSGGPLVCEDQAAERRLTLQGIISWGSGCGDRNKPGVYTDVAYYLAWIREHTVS
EP2 antag = human EP2 receptor antagonists, primary screen, TR-FRET cAMP, C6 glioma cells; C6 glioma cells expressing human EP2; cells stimulated with saturating PGE2; inhibition, % at 25 µM; hit rate 0.52% among 260,000; Prostaglandin E2 receptor EP2 subtype (Homo sapiens), P43116;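 active = percent inhibition above 40 after rounding to a whole number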;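 also: rat C6 glioma host cells with rolipram phosphodiesterase inhibitor present; the protocol text gives 20 µM as final concentration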
* marks the source's active call; other numbers are inactive results; . = no result shown; ! = not active in a repeat.

SMILES	EP2 modulator	Thrombin inh	KLK5 inh	FXIa inh 1536	FXIIa inh 1536	EP2 antag
COc1ccc(N(CC(=O)NCc2ccc(Cl)cc2)S(=O)(=O)c2ccccc2[N+](=O)[O-])c(OC)c1	-2	16	23	102*	37	3
CC1=C(C#N)c2nc(N)c(C#N)c(C)c2/C1=C\c1cccc(Cl)c1	-144	.	.	.	.	50*
C/C(=N\NC(=O)c1ccc(C)cc1C)c1ccc2c(c1)Nc1ccccc1S2	-75	-2	-6	6	9	43*
O=C1CC(=O)N(CCNc2ncc(C(F)(F)F)cc2Cl)C(=O)N1	5	2	-13	2	12	8
CC1OC(O[C@H]2CC[C@]3(C)C4C=C[C@]56OC[C@@]7(CC[C@@H](C)[C@H](C)C75)[C@H](O)C[C@@]6(C)[C@]4(C)CC[C@H]3C2(C)C)C(OC2OC(CO)C(O)C(O)C2OC2OCC(O)C(O)C2O)C(O)C1O (stereo partly specified)	-15	55*	0	0	4	.
Cc1nn(C)cc1S(=O)(=O)NCC(c1ccc(F)cc1)N(C)C (stereo unspecified)	-14	.	.	.	.	-1
Cc1nn(CC(=O)NC2CCC2)c(=O)c2cc3sccc3n12	-6	.	.	.	.	.
CCN1C(=O)c2n[nH]c(C(=O)OC)c2C1=O	5	14	90*	17	44*	6
O=C(Nc1ccc(Nc2ccccc2)cc1)c1ccc(Br)o1	-13	-18	-2	4	0	.
Fc1cccc(Oc2nc3ccccc3n3cccc23)c1	62*	-3	16	-2	-2	14
CCc1ccc2[nH]c(=O)c(C(c3nnnn3C(C)(C)C)N(Cc3ccco3)CC3CCCO3)cc2c1 (stereo unspecified)	66*	.	.	.	.	10
CC(=O)Nc1ccc(S(=O)(=O)Nc2nc3ccc([N+](=O)[O-])cc3s2)cc1	3	-13	5	-2	8	5
Clc1ccccc1-c1ncnc2ccc(Br)cc12	64*!	-3	4	-8	3	17
Cc1ccc(OCC(=O)Nc2sc3c(c2C(N)=O)CCC3)cc1C	6	.	.	.	.	26
O=C(Nc1ncnc2sc3c(c12)CCCCC3)c1ccc(F)cc1	8	-2	6	14	47*	5
Cc1ccc(C(=O)Oc2ccc(C(=O)COC(=O)C3CC(=O)N(Cc4ccco4)C3)cc2)cc1 (stereo unspecified)	-46	-4	-19	4	14	14
O=C1CC(c2ccccc2)CC(O)=C1C=NCCN1CCN(C(=S)Nc2cccc(Cl)c2)CC1 (stereo unspecified)	-8	7	44*	0	14	8
Cc1n[nH]c(C)c1CNC(=O)C1ON=C(c2ccc(F)cc2)C1C (stereo unspecified)	-14	.	.	.	.	4
COc1cccc(CNC(=O)CN2C(=O)[C@H]3CCCN3C(=O)c3ccccc32)c1	-61	.	.	.	.	3
COc1cc(NC(=O)CN(C)S(=O)(=O)c2ccc3c(c2)CCC(=O)N3)cc(OC)c1	-54	-6	49*	-8	-1	15
Cc1ccc(CSc2ncnc3ccccc23)cc1	40	-5	-8	-1	3	7
CCCC(c1nnnn1C(C)(C)C)N(Cc1ccco1)Cc1cc2cc(C)ccc2[nH]c1=O (stereo unspecified)	66*	.	.	.	.	7
COc1cccc(CNc2ccc(S(N)(=O)=O)cc2)c1OC	-8	18	31	6	107*	.
CCn1ncc(C(=O)O)c1C	1	.	.	.	.	5
Cc1cccc(-n2c(CCCN3C(=O)c4ccccc4C3=O)nc3ccccc3c2=O)n1	5	30	152*	0	-8	.
SMILES	EP2 modulator	Thrombin inh	KLK5 inh	FXIa inh 1536	FXIIa inh 1536	EP2 antag
COC(=O)/C=C1/C(=O)N(C(C)=O)c2ccccc21	-51	.	.	.	.	71*
CN(N)c1cc(=O)n(C)c(=O)[nH]1	-1	.	.	.	.	11
CCOC(=O)C1=C(C)N(C)C(=S)NC1c1cccc(Cl)c1Cl (stereo unspecified)	64*	-3	4	-2	6	9
CCOc1ccc(S(=O)(=O)Nc2nc3ccccc3nc2-n2ccc(=NC(=O)c3cccs3)cc2)cc1	0	3	-5	5	13	45*
COc1ccc(S(=O)(=O)NC(CCSC)C(=O)NC2CCCCC2)cc1 (stereo unspecified)	-1	23	41*	27	34	9
COc1cc2[nH]c(=O)c(C(=O)NCCc3ccc(Cl)cc3)c(O)c2cc1OC	2	.	.	.	.	10
CN(CC1CCCO1)S(=O)(=O)c1ccc(C(=O)Nc2ccc3c(c2)OCO3)cc1 (stereo unspecified)	-69	5	61*	34	29	13
CCSc1nc2c(c(=O)n(C)c(=O)n2C)n1Cc1ccccc1Cl	57	.	.	.	.	8
O=C(CN1CCC(c2ccc3c(c2)OCO3)CC1)N1CCCc2ccccc21	-24	.	.	.	.	1
CCOc1cccc(NC(=O)CN2C(=O)C3CCCN3C(=O)c3ccccc32)c1 (stereo unspecified)	-4	.	.	.	.	13
COCCNC(=O)CSc1nnc2c(Cl)cc(Cl)cn12	3	17	52*	2	56*	12
COc1ccc(CN2CCc3c(nc(N4CC(C)OC(C)C4)[nH]c3=O)C2)cc1CO (stereo unspecified)	16	.	.	.	.	.
COC(=O)c1sccc1NC(=O)/C=C/c1ccc(Cl)cc1Cl	5	-2	-16	4	8	6
CC1=N[C@@](C)(COC(=O)[C@]2(C)N[C@](C)(CO)CO2)COC1=O	32	.	.	.	.	48*
Cc1cc(C)cc(NC(=O)c2ccc([N+](=O)[O-])o2)c1	-62	24	30	70*	32	1
Cc1cc(C)c2c(NCc3cccc(C(F)(F)F)c3)n[nH]c2n1	-61	.	.	.	.	3
Cc1cc(C)n(CCC(=O)N2C[C@H](C(=O)O)[C@@H](c3ccc(F)cc3)C2)n1	16	.	.	.	.	7
CCN1/C(=C/c2ccc3ccccc3[n+]2C)Sc2cc(C)ccc21	-56	.	.	.	.	52*
